# Screening data as filed in PubChem.
# ARFGAP1 inhibitor – inhibits rat ARF GTPase activating protein 1; Q62848; Arfgap1-stimulated ARF1 GTP hydrolysis, GDP FP detection; inhibition, % at 16.5 µM; actives 0.26% (n = 360,000); AID 651572;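 active = inhibition above a per-plate limit, mean inhibition of low control wells plus 3 SD, cut at about 25% in these data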;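 note: 0% = DMSO wells with enzyme and 100% = wells lacking Arfgap1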
# Target sequence (Q62848 1-136 limits assumed): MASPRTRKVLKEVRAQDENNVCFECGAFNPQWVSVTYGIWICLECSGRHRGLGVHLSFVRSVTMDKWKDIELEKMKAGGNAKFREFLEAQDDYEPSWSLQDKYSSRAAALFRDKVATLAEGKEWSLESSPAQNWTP
#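 material = rat Arfgap1 catalytic domain, aa 1-136 | also added = human ARF1(Δ1-17)-GTP substrate | compound dosing = one concentration, 16.5 µM, DMSO 1.26% | times = GTP hydrolysis reaction 2 h at 25 °C | measured by = FP, GDP Alexa 633 tracer displaced from anti-GDP antibody, 620/688 nm | evaluation = percent inhibition of Arfgap1-stimulated GTP hydrolysis | replication = single well per compound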
# VIM-2 inh – inhibitors of Pseudomonas aeruginosa VIM-2 metallo-beta-lactamase; AID 1527; actives 0.89% (n = 290,000); inhibition, % at 5.6 µM; purified VIM-2, nitrocefin hydrolysis, epi-absorbance fluorescence;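 active = inhibition above the mean of all tested compounds plus 3 SD, cutoff set per screening run, cut at about 7.5% in these data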;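 note: red hydrolysis product quenches plate fluorescence so inhibitors raise well fluorescence; 0% = enzyme with DMSO and 100% = DMSO without enzyme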
# ASAP1 GAP inh – blocks human ASAP1-stimulated Arf1 GTP hydrolysis. Q9ULH1. GDP FP detection. inhibition, % at 16.5 µM. actives 0.19% (n = 360,000); in the data active = inhibition above about 25%;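 note: 0% = vehicle with enzyme and substrate and 100% = no enzyme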
# Target sequence (Q9ULH1 325-724 limits assumed): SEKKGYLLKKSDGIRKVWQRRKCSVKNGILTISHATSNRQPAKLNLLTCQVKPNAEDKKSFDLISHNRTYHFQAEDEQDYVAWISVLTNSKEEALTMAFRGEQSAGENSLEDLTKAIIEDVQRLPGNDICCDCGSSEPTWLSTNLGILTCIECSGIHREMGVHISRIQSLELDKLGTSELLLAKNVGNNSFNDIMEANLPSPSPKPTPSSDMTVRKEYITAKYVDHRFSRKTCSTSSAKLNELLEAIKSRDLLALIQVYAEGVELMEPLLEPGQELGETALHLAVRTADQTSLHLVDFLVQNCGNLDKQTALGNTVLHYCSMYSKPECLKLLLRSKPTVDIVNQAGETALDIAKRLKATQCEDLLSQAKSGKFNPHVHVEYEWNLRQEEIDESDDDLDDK
# PHOSPHO1 block – blocks human PHOSPHO1 phosphatase activity | Q8TCT1 | recombinant PHOSPHO1, absorbance phosphatase assay | inhibition, % at 13.3 µM | actives 1.1% (n = 290,000); in the data active = inhibition above about 60%
# IMP-1 inhibitor – blocks Pseudomonas aeruginosa IMP-1 metallo-beta-lactamase. purified IMP-1, nitrocefin hydrolysis, epi-absorbance fluorescence. inhibition, % at 5.6 µM. actives 0.45% (n = 290,000);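 active = inhibition above the mean plus 3 SD of all compounds in the same screening run, cut at about 4.5% in these data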;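 note: 0% = IMP-1 with DMSO and 100% = DMSO wells lacking enzyme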
#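 System: purified IMP-1 / Input: IMP-1 dispensed at 0.2 nM / Medium: 50 mM HEPES pH 7.1, 50 µM ZnSO4, 0.05% Brij 35 / Timing: 15 min enzyme–compound preincubation, then 25 min nitrocefin reaction, 25 °C / Technique: plate fluorescence quenching by hydrolysis product, ex 480/em 530 nm / Repeats: singlicate testing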
# Calb FLC – C. albicans growth modulation with fluconazole; C. albicans CaCi-2 + fluconazole, Alamar Blue growth, 48 h; growth inhibition, % (no concentration beside the values); actives 0.57% (n = 300,000); AID 1979;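 active = growth inhibition above about 58% in most replicates, limit read from the data, passing the limit was not always enough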;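 note: all wells also contain fluconazole at 8 µg/ml as a sub-toxic cotreatment; 0% = median of DMSO wells and 100% = median of geldanamycin control wells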
# * hit, by the source's call; nt = not tested or not shown. Only some compounds are listed: those with a hit (about 2.6% of all), similar ones and a draw of the others.
SMILES,ARFGAP1 inhibitor,VIM-2 inh,ASAP1 GAP inh,PHOSPHO1 block,IMP-1 inhibitor,Calb FLC
Cc1ccc2c(Cl)c(C(=O)NCCCN3CCOCC3)sc2c1,10,nt,7,nt,nt,nt
Cc1ccc(C(NC(=O)C2CCN(Cc3ccc(Oc4ccccc4)cc3)CC2)c2ccccn2)cc1 (stereo unspecified),-3,nt,-6,nt,nt,nt
Cc1ccc(/C([O-])=C(/C(=S)NCc2ccco2)[n+]2ccccc2)cc1,nt,-1,nt,100*,2,2
COC(=O)[C@]12C[C@H](CC(=O)N3CCN(C(=O)C4CC4)CC3)C(=O)N(Cc3ccc4c(c3)OCO4)C1=C[C@H](COCc1ccccc1)O[C@@H]2C,2,nt,-10,nt,nt,nt
CC(C)(C)c1cc(CNC2CS(=O)(=O)C[C@@H]2O)cc(C(C)(C)C)c1O (stereo partly specified),-8,-1,4,35,7.3*,-1
CCCCOCCCNC(=O)C[C@H]1C[C@@]2(C(=O)OC)C(=C[C@H](C(C)C)O[C@@H]2C2CC2)N(Cc2ccccc2)C1=O,3,nt,0,nt,nt,nt
COc1ccc2c(c1)S/C(=C\C(=O)c1ccncc1)N2C,6,-2,0,70*,-4,0
O=C(Cc1nc2ccccc2s1)c1ccc(O)cc1O,nt,4,nt,-14,-1,91*
COc1ccc(OC)c2sc(N(CCN(C)C)C(=O)/C=C/c3cccs3)nc12,-12,5,4,1,11*,-46
CCCCCc1ccc(-c2ccc(/C=C/C(=O)O)cc2)nc1,-6,-1,-7,-1,-2,81*
Nc1ccc(-c2c3ccccc3nc3ccccc23)cc1,-5,9.6*,1,nt,-1,8
Cc1cc(C(C)(C)C)ccc1OCCCCN1CCCC1,7,-3,-11,21,-2,0
CCc1ccc(NC(=O)Nc2cccs2)cc1,9,-3,11,74*,-3,1
COc1ccc(S(=O)(=O)N2CCC(Nc3ccccc3Cl)CC2)cc1,4,-4,7,61*,-4,11
Cc1ccccc1Nc1nc(-c2sc(NC(=O)c3cccc(Cl)c3)nc2C)cs1,nt,-4,nt,-10,-3,4
CC(CC1C(C#N)=C(N)SC(N)=C1C#N)c1ccccc1 (stereo unspecified),-8,-2,0,37,5.1*,-3
COC(=O)c1cc2c(c3c4cc(C)ccc4n(S(=O)(=O)c4cccc(C)c4)c13)C(=O)N(Cc1ccccc1OC)C2,11,nt,7,nt,nt,nt
Cc1ccc(Cn2nnc3c(=O)[nH]c(C4CCN(S(=O)(=O)c5ccc(S(=O)(=O)NC6CC6)cc5)CC4)nc32)cc1,2,0,8,35,-3,-3
CCOc1cccc(C2C(C(=O)c3ccc(C)o3)=C(O)C(=O)N2Cc2ccccc2)c1 (stereo unspecified),-4,0,-5,nt,0,14
Cc1cccc(N2C(=O)c3cccc4c(N(C)CCO)ccc(c34)C2=O)c1,nt,4,nt,15,5.1*,6
Cc1ccc(C(=O)CSc2nnc(-c3ccc4[nH]c(C)c(C)c4c3)o2)cc1C,-2,2,-16,74*,-1,-7
O=c1cc(CSc2nnc(-c3cccs3)n2Cc2ccccc2)nc2sc3ccccc3n12,-11,2,2,69*,-2,35
CC1(C)Cc2c(cnn2-c2ccc(F)cc2)C(NC(=O)c2ccco2)C1 (stereo unspecified),5,-3,-3,-4,-3,3
CN1CCN(C(=O)c2cc3c(=O)n4ccccc4nc3s2)CC1,-17,7.9*,-3,26,0,4
O=S1(=O)N[C@@H](Cc2ccccc2)COc2cc(N3CCC[C@H]3CO)ccc21,-4,nt,-4,nt,nt,nt
SMILES,ARFGAP1 inhibitor,VIM-2 inh,ASAP1 GAP inh,PHOSPHO1 block,IMP-1 inhibitor,Calb FLC
Nn1c(CSc2nc3ccccc3o2)nnc1CSc1nc2ccccc2o1,-11,-2,17,26,-7,nt
Cc1nc(NC(=O)c2ccc(Cl)cc2)sc1Cc1ccc2c(c1)OCO2,13,-3,6,71*,-2,0
Cc1cc(N/N=C/c2c[nH]c3ccccc23)c2ccccc2n1,-4,-1,-3,29,-4,20
O=C(NCc1ccco1)c1c2c(nc3ccccc13)CCC2,4,-4,7,72*,-2,-15
CCn1nc(C(=O)OCC(=O)NC(C)C)c2ccccc2c1=O,1,3,12,24,0,-14
COc1ccc(Cc2c(-c3ccccc3)nc3ccc(Br)cn23)c(C)c1,5,nt,-7,nt,nt,nt
COc1ccc(-c2ccc(C(=S)N3CCN(C(C)=O)CC3)o2)cc1,9,-2,-7,85*,8.5*,1
Cc1ccc(OCc2n[nH]c(=S)n2C2CCCCC2)cc1,-10,-7,17,91*,-6,-10
CC1CCCCc2nc3c(c(=O)n21)CCCC3 (stereo unspecified),-6,nt,0,nt,nt,nt
CCc1ccc(-c2nc(CN3CCC(C(=O)NCc4ccccc4OC)CC3)c(C)o2)cc1,13,-4,-1,77*,-2,-27
CCCc1[nH]nc2c1C(c1ccc(OCCN3CCOCC3)c(OCC)c1)C(C#N)=C(N)O2 (stereo unspecified),-8,8.7*,2,-8,-3,-2
COC[C@H]1CCCN1c1ccc2c(c1)O[C@H](COCc1ccccc1)CN([C@H](C)c1ccccc1)S2(=O)=O,5,nt,3,nt,nt,nt
COc1cccc(CNC(=O)[C@@H]2CCCN2C(=O)[C@H]2CCCCN2C(=O)c2ccccc2)c1,-4,nt,3,nt,nt,nt
COC(=O)C1=C(C)N(C)C(=NCc2cccc(C(F)(F)F)c2)NC1c1ccc(F)cc1 (stereo unspecified),-2,nt,-11,nt,nt,nt
Cc1ccc(NCc2n[nH]c(=S)n2-c2ccccc2)cc1,-5,3,-15,-3,-3,0
NS(=O)(=O)c1ccc(CCNc2nn3c(-c4cccc(OC(F)(F)F)c4)cnc3s2)cc1,10,nt,7,nt,nt,nt
COC(=O)c1ccc(N(C(=O)c2ccco2)C(C(=O)NC2CCCC2)c2ccco2)cc1 (stereo unspecified),-6,3,-3,1,4.5*,-23
O=[n+]1c2c(n([O-])c3cc(Br)ccc31)CCCC2,-8,-2,-5,-4,-1,3
C=CCN(CC=C)Cc1cc(=O)oc2ccc3ccccc3c12,0,nt,-1,nt,nt,nt
COc1ccc(C2CC(=O)Nc3cc(OC)c(OC)cc32)cc1 (stereo unspecified),-6,nt,-1,nt,nt,nt
O=c1oc2c(O)c(O)cc3c(=O)oc4c(O)c(O)cc1c4c23,nt,0,nt,45,6.1*,nt
O=C(OCc1nnc(-c2ccc(Cl)cc2)o1)c1ccc(=O)n(Cc2ccccc2)n1,6,-6,-1,7,4.8*,0
Cc1cc(/C=C2\SC(=S)NC2=O)c(C)n1-c1ccc(O)cc1,7,8.1*,9,28,-1,15
O=C(COC(=O)Cc1cn2ccsc2n1)NC12CC3CC(CC(C3)C1)C2,-12,-4,-4,-2,-4,-5
CCC(CC)C(=O)N(C)c1c(C)nc2c(OCc3ccc(C(F)(F)F)cc3)cccn12,-2,nt,-19,nt,nt,nt
Cn1c(N)c(C(=O)Nc2ccc3ccccc3c2)sc1=S,-4,0,2,96*,0,-11
CCCCCCCCCCn1c2c(c(=N)c3c1CCC3)CCC2,-17,-3,6,30,-3,107*
